Results as given in ChEMBL document CHEMBL3576806, “Design and synthesis of novel arctigenin analogues for the amelioration of metabolic disorders” (ACS Med Chem Lett, 2015).
Blank lines part the entries; values can stand above or below the molecule they belong to. Active and inactive are the calls of the source. No cut-off for these calls is given here.

What was measured:
[1] = tested on: L6; assay: Increase in glucose uptake in rat L6 cells at 24 uM pre-treated with compound for 30 mins using 2-deoxy-D-[1,2-3H]glucose and measured after 2 hrs by liquid scintillation counting method; assay type: functional
Procedure, shortened: (§1)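 L6 myotubes exposed to compound for 2 h at 1.5, 3, 6, 12 or 24 μM; 2-deoxyglucose uptake expressed as fold over untreated control; 3 μM (−)-arctigenin run alongside as positive control; mean ± SEM of 3 independent experiments.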

[2] = tested on: L6; assay: Increase in glucose uptake in rat L6 cells at 24 uM pre-treated with compound for 30 mins using 2-deoxy-D-[1,2-3H]glucose and measured after 2 hrs […] by liquid scintillation counting method; assay type: functional; procedure, shortened: as §1
[3] = tested on: L6; assay: Ratio of glucose uptake in rat L6 cells at 24 uM after 2 hrs to glucose uptake in rat L6 cells at 24 uM after 2 hrs in presence of 3 uM (-)-arctigenin; assay type: functional
Procedure, shortened: (§2)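 Glucose uptake in L6 myotubes after 2 h compound exposure divided by uptake with the 3 μM (−)-arctigenin positive control run in parallel.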

[4] = tested on: L6; assay: Ratio of glucose uptake in rat L6 cells at 6 uM after 2 hrs to glucose uptake in rat L6 cells at 6 uM after 2 hrs in presence of 3 uM (-)-arctigenin; assay type: functional; procedure, shortened: as §2
[5] = tested on: L6; assay: Increase in glucose uptake in rat L6 cells at 6 uM pre-treated with compound for 30 mins using 2-deoxy-D-[1,2-3H]glucose and measured after 2 hrs by liquid scintillation counting method; assay type: functional; procedure, shortened: as §1
[6] = tested on: L6; assay: Increase in glucose uptake in rat L6 cells at 6 uM pre-treated with compound for 30 mins using 2-deoxy-D-[1,2-3H]glucose and measured after 2 hrs […] by liquid scintillation counting method; assay type: functional; procedure, shortened: as §1
[7] = tested on: L6; assay: Induction of AMPK activation in rat L6 cells assessed as increase in ACC phosphorylation at 3 uM incubated for 2 hrs by Western blotting method; assay type: cell-based
Procedure, shortened: (§3)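 L6 myotubes treated 2 h at the stated concentrations; phosphorylated AMPK and phosphorylated ACC detected by immunoblot.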

[8] = tested on: L6; assay: Induction of fatty acid oxidation in rat L6 cells using [9,10-3H(N)]-palmitic acid incubated for 2 hrs in presence of AMPK inhibitor compound-C; assay type: functional, cell-based
Procedure, shortened: (§4)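 Fatty acid oxidation measured in L6 myotubes after compound treatment, also with compound C to block AMPK; mean ± SEM, n = 3 independent experiments.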

[9] = tested on: L6; assay: Increase in glucose uptake in rat L6 cells at 3 umol/L pre-treated with compound for 30 mins using 2-deoxy-D-[1,2-3H]glucose and measured after 2 hrs by liquid scintillation counting method relative to control; assay type: functional; procedure, shortened: as §1
[10] = tested on: L6; assay: Induction of AMPK phosphorylation in rat L6 cells at 3 uM incubated for 2 hrs by Western blotting method; assay type: cell-based; procedure, shortened: as §3
[11] = tested on: L6; assay: Increase in glucose uptake in rat L6 cells at 0.75 uM to 3 uM pre-treated with compound for 30 mins using 2-deoxy-D-[1,2-3H]glucose and measured after 2 hrs by liquid scintillation counting method; assay type: functional, cell-based
[12] = tested on: L6; assay: Induction of fatty acid oxidation in rat L6 cells at 6 uM using [9,10-3H(N)]-palmitic acid incubated for 2 hrs; assay type: functional, cell-based; procedure, shortened: as §4
[13] = tested on: L6; assay: Increase in glucose uptake in rat L6 cells pre-treated with compound for 30 mins using 2-deoxy-D-[1,2-3H]glucose and measured after 2 hrs in presence of 10 uM AMPK inhibitor compound-C by liquid scintillation counting method; assay type: functional, cell-based
Procedure, shortened: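 L6 myotube 2-deoxyglucose uptake after compound exposure, tested with and without the AMPK inhibitor compound C; mean ± SEM, n = 3 independent experiments.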

[14] = Tmax in ob/ob mouse at 50 mg/kg, ip measured after 0.5 to 24 hrs; assay type: ADME, organism-based; details: in vivo
[15] = tested on: L6; assay: Induction of AMPK phosphorylation in rat L6 cells at 1.5 uM incubated for 2 hrs by Western blotting method; assay type: cell-based; procedure, shortened: as §3
[16] = tested on: L6; assay: Induction of AMPK activation in rat L6 cells assessed as increase in ACC phosphorylation at 1.5 uM incubated for 2 hrs by Western blotting method; assay type: cell-based; procedure, shortened: as §3
[17] = tested on: L6; assay: Induction of depolarization of mitochondrial membrane potential in rat L6 cells incubated for 10 mins by fluorescence based assay; assay type: functional, cell-based
Procedure, shortened: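 L6 myotubes treated 10 min over a concentration series; mitochondrial membrane potential (Δψm) depolarization measured; mean ± SEM, n = 3 independent experiments.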

[18] = tested on: L6; assay: Ratio of glucose uptake in rat L6 cells at 1.5 uM after 2 hrs to glucose uptake in rat L6 cells at 1.5 uM after 2 hrs in presence of 3 uM (-)-arctigenin; assay type: functional; procedure, shortened: as §2
[19] = tested on: L6; assay: Increase in glucose uptake in rat L6 cells at 1.5 uM pre-treated with compound for 30 mins using 2-deoxy-D-[1,2-3H]glucose and measured after 2 hrs in presence of 3 uM (-)-arctigenin by liquid scintillation counting method; assay type: functional; procedure, shortened: as §1
[20] = tested on: L6; assay: Increase in glucose uptake in rat L6 cells at 1.5 uM pre-treated with compound for 30 mins using 2-deoxy-D-[1,2-3H]glucose and measured after 2 hrs by liquid scintillation counting method; assay type: functional; procedure, shortened: as §1
[21] = tested on: L6; assay: Increase in glucose uptake in rat L6 cells at 3 uM pre-treated with compound for 30 mins using 2-deoxy-D-[1,2-3H]glucose and measured after 2 hrs by liquid scintillation counting method; assay type: functional; procedure, shortened: as §1
[22] = tested on: L6; assay: Ratio of glucose uptake in rat L6 cells at 3 uM after 2 hrs to glucose uptake in rat L6 cells at 3 uM after 2 hrs in presence of 3 uM (-)-arctigenin; assay type: functional; procedure, shortened: as §2
[23] = tested on: L6; assay: Increase in glucose uptake in rat L6 cells at 3 uM […] using 2-deoxy-D-[1,2-3H]glucose and measured after 2 hrs […] by liquid scintillation counting method; assay type: functional; procedure, shortened: as §1
[24] = tested on: L6; assay: Induction of AMPK phosphorylation in rat L6 cells at 6 uM incubated for 2 hrs by Western blotting method; assay type: cell-based; procedure, shortened: as §3
[25] = tested on: L6; assay: Induction of AMPK activation in rat L6 cells assessed as increase in ACC phosphorylation at 6 uM incubated for 2 hrs by Western blotting method; assay type: cell-based; procedure, shortened: as §3

SMILES: COc1ccc(C[C@H]2COC(=O)[C@@H]2Cc2cccc(O)c2)cc1OC
Activity [1]: 180.3% | Activity [2]: 217.8% | Ratio [3]: 0.828

SMILES: COc1ccc(C[C@H]2COC(=O)[C@@H]2Cc2ccc(Br)cc2)cc1OC
Ratio [4]: 0.654 | Activity [5]: 176% | Activity [6]: 269.2%

Tmax [14]: 30 min
SMILES: COc1cc(CC2C(=O)OCC2Cc2ccc(OC)c(OC)c2)ccc1O (racemic)
Activity [7]: Active | Activity [8]: inactive | fold change (FC) [9]: 1.62 | Activity [10]: Active | Activity [11]: Dose-dependent effect | Activity [12]: Active | Activity [13]: inactive | Activity [15]: Active | Activity [16]: Active | Activity [17]: Dose-dependent effect

SMILES: COc1ccc(C[C@H]2COC(=O)[C@@H]2Cc2ccccc2O)cc1OC
Ratio [18]: 0.579 | Activity [19]: 237.6% | Activity [20]: 137.6%

SMILES: COc1ccc(C[C@H]2COC(=O)[C@@H]2Cc2ccc(O)c(O)c2)cc1OC
Activity [21]: 243.2% | Ratio [22]: 1.018 | Activity [23]: 238.9%

SMILES: COc1cc(C[C@H]2C(=O)OC[C@@H]2Cc2ccc(OC)c(OC)c2)ccc1O [ARCTIGENIN]
fold change (FC) [9]: 1.75 | Activity [11]: Dose-dependent effect

SMILES: COc1ccc(C[C@H]2COC(=O)[C@@H]2Cc2ccc(C#N)cc2)cc1OC
Activity [21]: 136.7% | Ratio [22]: 0.528 | Activity [23]: 258.7%

SMILES: COc1ccc(C[C@H]2COC(=O)[C@@H]2Cc2ccc(OC)c(OC)c2)cc1OC
Activity [21]: 137.1% | Ratio [22]: 0.577 | Activity [23]: 237.6%

SMILES: COc1cc(C[C@H]2C(=O)CC[C@@H]2Cc2ccc(OC)c(OC)c2)ccc1O
fold change (FC) [9]: 2.08

SMILES: COc1cc(C[C@H]2C(=O)OC[C@@H]2Cc2ccc3c(c2)OCO3)ccc1O
Ratio [18]: 0.496 | Activity [19]: 265.3% | Activity [20]: 131.7%

SMILES: COc1ccc(C[C@H]2COC(=O)[C@@H]2Cc2ccc(N)cc2)cc1OC
Activity [21]: 126.6% | Ratio [22]: 0.616 | Activity [23]: 205.4%

SMILES: COc1ccc(C[C@H]2COC(=O)[C@@H]2Cc2ccc(F)cc2)cc1OC
Ratio [18]: 0.486 | Activity [19]: 239.6% | Activity [20]: 116.4%

SMILES: COc1ccc(C[C@H]2COC(=O)[C@@H]2Cc2ccc(Cl)cc2)cc1OC
Activity [24]: Active | Activity [7]: Active | Activity [25]: Active | Activity [10]: Active | Ratio [4]: 1.03 | Activity [5]: 191.1% | Activity [6]: 185.5% | Activity [15]: Active | Activity [16]: Active
